What all share (type): functional
For assay [1], the species on record is Mus musculus. Briefly: The maximal effect induced by an agonist expressed as percent inhibition of electrically induced twitches. In a few lines:
(§1)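 Vas deferens from Swiss male mice (25–30 g), prepared per Hughes, in Mg2+-free Krebs (95% O2/5% CO2, pH 7.4) at 33 °C, 0.3 g resting tension. Field stimulation via platinum ring electrodes: supramaximal 1-ms pulses, 0.1 Hz. Isotonic twitch recording. After ~2 h equilibration, cumulative concentration–response curves in 0.5 log steps. Mean ± SEM of at least four experiments; pEC50 with 95% confidence limits.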

Assay [2] is filed under the species Mus musculus. The experiment in a line: Agonist effect in the electrically stimulated mouse vas deferens. (CL95%). In a few lines:
as §1

The species named for assay [3] is Mus musculus. Briefly: The maximal effect induced by an agonist expressed as percent inhibition of electrically induced twitches. In a few lines: as §1
For assay [4], the species on record is Mus musculus. Briefly: Antagonist effect in the electrically stimulated mouse vas deferens; Inactive at 10 uM.
The species named for assay [5] is Mus musculus. Briefly: The maximal effect induced by an agonist expressed as percent inhibition of electrically induced twitches; Inactive at 10 uM. The method in brief:
as §1

The species named for assay [6] is Mus musculus. The experiment in a line: Agonist effect in the electrically stimulated mouse vas deferens. (CL95%); Inactive at 10 uM. In a few lines: as §1
For assay [7], the species on record is Mus musculus. The experiment in a line: Antagonist effect in the electrically stimulated mouse vas deferens. The following applies: read-out: pA2 (converted).
For assay [8], the species on record is Mus musculus. The experiment in a line: Antagonist effect in the electrically stimulated mouse vas deferens;I = Inactive at 10 uM.
The species named for assay [9] is Mus musculus. Briefly: The maximal effect induced by an agonist expressed as percent inhibition of electrically induced twitches;I = Inactive at 10 uM. In a few lines:
as §1

For assay [10], the species on record is Mus musculus. Briefly: Agonist effect in the electrically stimulated mouse vas deferens.;I = Inactive at 10 uM. The method in brief:
as §1

The source made the active and inactive calls. No cut-off for these calls is given here. Numbered stars: 1 amine (or outer) side, 2 acyl side, 3 side chain; on linkers, the order of the positions; unused ones are H or OH. Square brackets hold non-standard residues; d marks the D form. Peptide text beside a SMILES is read from it. X1 = N[C@@H](Cc1ccccc1)CN(CC(=O)[*:2])[*:1]; Ava = NCCCCC(=O)O; GABA = NCCCC(=O)O; βAla = NCCC(=O)O

`C[C@H](NC(=O)CNC(=O)[C@@H](NC(=O)[C@H](Cc1ccccc1)NC(=O)CNC(=O)CNC(=O)[C@@H](N)Cc1ccccc1)[C@@H](C)O)C(=O)N[C@@H](CCCNC(=N)N)C(=O)N[C@@H](CCCCN)C(=O)N[C@@H](CO)C(=O)N[C@@H](C)C(=O)N[C@@H](CCCNC(=N)N)C(=O)N[C@@H](CCCCN)C(N)=O` showed an Emax in the assay filed under Mus musculus [1] of -84.
For the compound `CC(NC(=O)CNC(=O)[C@@H](NC(=O)[C@H](Cc1ccccc1)NC(=O)CNC(=O)C(C)NC(=O)[C@@H](N)Cc1ccccc1)[C@@H](C)O)C(=O)N[C@@H](CCCN=C(N)N)C(=O)N[C@@H](CCCCN)C(=O)N[C@@H](CO)C(=O)NC(C)C(=O)N[C@@H](CCCN=C(N)N)C(=O)N[C@@H](CCCCN)C(N)=O` (stereo in doubt), the Emax in the assay listed under Mus musculus [1] is listed as -81. In the assay listed under Mus musculus [2], the half-maximal effective concentration (EC50) was 1 µM.
With `C[C@H](NC(=O)CNC(=O)[C@@H](NC(=O)[C@H](Cc1ccccc1)NC(=O)[C@@H](Cc1ccccc1)NC(=O)CNC(=O)[C@@H](N)Cc1ccccc1)[C@@H](C)O)C(=O)N[C@@H](CCCN=C(N)N)C(=O)N[C@@H](CCCCN)C(=O)N[C@@H](CO)C(=O)N[C@@H](C)C(=O)N[C@@H](CCCN=C(N)N)C(=O)N[C@@H](CCCCN)C(N)=O` (H-FG[dF]FTGARKSARK-NH2), the Emax in the assay listed under Mus musculus [3] is -75. In addition, the pA2 entry in the assay listed under Mus musculus [4] is “inactive”. In addition, in the assay filed under Mus musculus [2], the EC50 is 2.09 µM.
In the assay listed under Mus musculus [1], H-FGGGFTGARKSARK-NH2 yielded an Emax of -73. Besides, the pA2 result in the assay filed under Mus musculus [4] is “inactive”. The compound further showed an EC50 in the assay filed under Mus musculus [2] of 3.24 µM.
As for `C[C@H](NC(=O)CNC(=O)[C@@H](NC(=O)[C@H](Cc1ccccc1)NC(=O)CCNC(=O)[C@@H](N)Cc1ccccc1)[C@@H](C)O)C(=O)N[C@@H](CCCN=C(N)N)C(=O)N[C@@H](CCCCN)C(=O)N[C@@H](CO)C(=O)N[C@@H](C)C(=O)N[C@@H](CCCN=C(N)N)C(=O)N[C@@H](CCCCN)C(N)=O` (H-F[βAla]FTGARKSARK-NH2), the pA2 result in the assay filed under Mus musculus [4] is “inactive”. In the assay filed under Mus musculus [5], the Emax entry is “inactive”. Further, the “Log EC50” value in the assay listed under Mus musculus [6] was “inactive”.
As for H-FFTGARKSARK-NH2, the pA2 entry in the assay listed under Mus musculus [4] was “inactive”. The Emax result in the assay listed under Mus musculus [5] was “inactive”. In addition, the “Log EC50” value in the assay listed under Mus musculus [6] is “inactive”.
In the case of H-FPFTGARKSARK-NH2, the pA2 result in the assay filed under Mus musculus [4] is “inactive”. Further, the Emax entry in the assay listed under Mus musculus [5] was “inactive”. In the assay listed under Mus musculus [6], the “Log EC50” value is “inactive”.
As to `C[C@H](NC(=O)CNC(=O)[C@@H](NC(=O)[C@H](Cc1ccccc1)NC(=O)CCCNC(=O)[C@@H](N)Cc1ccccc1)[C@@H](C)O)C(=O)N[C@@H](CCCN=C(N)N)C(=O)N[C@@H](CCCCN)C(=O)N[C@@H](CO)C(=O)N[C@@H](C)C(=O)N[C@@H](CCCN=C(N)N)C(=O)N[C@@H](CCCCN)C(N)=O` (H-F[GABA]FTGARKSARK-NH2), the pA2 entry in the assay listed under Mus musculus [4] is “inactive”. Moreover, the Emax result in the assay listed under Mus musculus [5] was “inactive”. The “Log EC50” value in the assay listed under Mus musculus [6] was “inactive”.
Turning to `C[C@H](NC(=O)CNC(=O)[C@@H](NC(=O)[C@H](Cc1ccccc1)NC(=O)CCCCNC(=O)[C@@H](N)Cc1ccccc1)[C@@H](C)O)C(=O)N[C@@H](CCCN=C(N)N)C(=O)N[C@@H](CCCCN)C(=O)N[C@@H](CO)C(=O)N[C@@H](C)C(=O)N[C@@H](CCCN=C(N)N)C(=O)N[C@@H](CCCCN)C(N)=O` (H-F[Ava]FTGARKSARK-NH2), the pA2 result in the assay filed under Mus musculus [4] is “inactive”. Moreover, the Emax result in the assay listed under Mus musculus [5] is “inactive”. The “Log EC50” value in the assay filed under Mus musculus [6] is “inactive”.
With `C[C@H](NC(=O)CNC(=O)[C@@H](NC(=O)[C@H](Cc1ccccc1)NC(=O)CNC(=O)CNC[C@@H](N)Cc1ccccc1)[C@@H](C)O)C(=O)N[C@@H](CCCN=C(N)N)C(=O)N[C@@H](CCCCN)C(=O)N[C@@H](CO)C(=O)N[C@@H](C)C(=O)N[C@@H](CCCN=C(N)N)C(=O)N[C@@H](CCCCN)C(N)=O` (H-[X1]GFTGARKSARK-NH2), in the assay filed under Mus musculus [7], the Kb was 0.178 µM. Besides, the Emax result in the assay filed under Mus musculus [5] was “inactive”. Moreover, in the assay filed under Mus musculus [6], the “Log EC50” value is “inactive”.
Turning to `C[C@H](NC(=O)CNC(=O)[C@@H](NC(=O)C(Cc1ccccc1)NC(=O)CNC(=O)CNC[C@H](N)Cc1ccccc1)[C@@H](C)O)C(=O)N[C@@H](CCCN=C(N)N)C(=O)N[C@@H](CCCCN)C(=O)N[C@@H](CO)C(=O)N[C@@H](C)C(=O)N[C@@H](CCCN=C(N)N)C(=O)N[C@@H](CCCCN)C(N)=O` (stereo in doubt), the pA2 entry in the assay listed under Mus musculus [4] was “inactive”. Moreover, the Emax result in the assay listed under Mus musculus [5] is “inactive”. Besides, the “Log EC50” value in the assay filed under Mus musculus [6] is “inactive”.
As to H-FGFFTGARKSARK-NH2, in the assay listed under Mus musculus [4], the pA2 result is “inactive”. The Emax entry in the assay listed under Mus musculus [5] is “inactive”. The “Log EC50” value in the assay filed under Mus musculus [6] was “inactive”.
`CC(C)C[C@H](NC(=O)[C@H](CCCCN)NC(=O)[C@H](CCCNC(=N)N)NC(=O)[C@H](C)NC(=O)[C@H](CO)NC(=O)[C@H](CCCCN)NC(=O)[C@H](CCCNC(=N)N)NC(=O)[C@H](C)NC(=O)CNC(=O)[C@@H](NC(=O)[C@H](Cc1ccccc1)NC(=O)CNC(=O)CNC(=O)[C@@H](N)Cc1ccccc1)[C@@H](C)O)C(=O)N[C@@H](C)C(=O)N[C@@H](CC(N)=O)C(=O)N[C@@H](CCC(N)=O)C(=O)O` [NOCICEPTIN] displayed an Emax in the assay filed under Mus musculus [1] of -83.
`C[C@H](NC(=O)CNC(=O)[C@@H](NC(=O)[C@H](Cc1ccccc1)NC(=O)CNC(=O)[C@H](Cc1ccccc1)NC(=O)[C@@H](N)Cc1ccccc1)[C@@H](C)O)C(=O)N[C@@H](CCCN=C(N)N)C(=O)N[C@@H](CCCCN)C(=O)N[C@@H](CO)C(=O)N[C@@H](C)C(=O)N[C@@H](CCCN=C(N)N)C(=O)N[C@@H](CCCCN)C(N)=O`: the pA2 result in the assay filed under Mus musculus [8] is “inactive”. Moreover, the Emax entry in the assay filed under Mus musculus [9] is “inactive”. The “Log EC50” value in the assay filed under Mus musculus [10] is “inactive”.
Turning to `C[C@H](NC(=O)CNC(=O)[C@@H](NC(=O)[C@H](Cc1ccccc1)NC(=O)CNC(=O)[C@@H](Cc1ccccc1)NC(=O)[C@@H](N)Cc1ccccc1)[C@@H](C)O)C(=O)N[C@@H](CCCN=C(N)N)C(=O)N[C@@H](CCCCN)C(=O)N[C@@H](CO)C(=O)N[C@@H](C)C(=O)N[C@@H](CCCN=C(N)N)C(=O)N[C@@H](CCCCN)C(N)=O`, the pA2 result in the assay listed under Mus musculus [8] is “inactive”. Also, the Emax result in the assay listed under Mus musculus [9] is “inactive”. The “Log EC50” value in the assay listed under Mus musculus [10] is “inactive”.

For orientation: EC50 means the concentration that produces a half-maximal response. Higher therefore signals a need for much substance.
